Source: ChEMBL document CHEMBL2346510, “Synthesis and antifungal evaluation of 7-arylamino-5,8-dioxo-5,8-dihydroisoquinoline-4-carboxylates” (2013)
In brackets after ≈: the same amount, converted by molar mass.

What was measured:
Assay type in all cases: functional
Aspergillus niger = assay: Antifungal activity against Aspergillus niger KCTC 1231 after 2 days by two fold broth dilution method; conditions: KCTC 1231, 48 h
In short: (§1)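 Twofold broth dilution in modified Sabouraud dextrose broth, inoculum about 1 × 10⁵ cells/mL. Compounds were tested at final concentrations of […]. Plates were incubated at 37 °C and the MIC was read after 2 days. Fluconazole and 5-fluorocytosine served as reference agents.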

Candida albicans = assay: Antifungal activity against Candida albicans Berkout KCCM 50235 after 1 day by two fold broth dilution method; conditions: Berkout KCCM 50235, 24 h
In short: (§2)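 Yeasts were tested by twofold broth dilution in modified Sabouraud dextrose broth with about 1 × 10⁵ cells/mL inoculum. Final compound concentrations ran from […]. Incubation was at 37 °C with the MIC read after 1 day. Fluconazole and 5-fluorocytosine were the standard comparators.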

Cryptococcus neoformans = assay: Antifungal activity against Cryptococcus neoformans KCCM 50564 after 1 day by two fold broth dilution method; conditions: KCCM 50564, 24 h; in short: as §2
Aspergillus flavus = assay: Antifungal activity against Aspergillus flavus KCCM 11899 after 2 days by two fold broth dilution method; conditions: KCCM 11899, 48 h; in short: as §1
Pichia kudriavzevii = assay: Antifungal activity against Candida krusei Berkout KCCM 11655 after 1 day by two fold broth dilution method; conditions: Berkout KCCM 11655, 24 h; in short: as §2
Candida tropicalis = assay: Antifungal activity against Candida tropicalis Berkout KCCM 50662 after 1 day by two fold broth dilution method; conditions: Berkout KCCM 50662, 24 h; in short: as §2

Compound | MIC (Aspergillus niger) [mg/L] | MIC (Candida albicans) [mg/L] | MIC (Cryptococcus neoformans) [mg/L] | MIC (Aspergillus flavus) [mg/L] | MIC (Pichia kudriavzevii) [mg/L] | MIC (Candida tropicalis) [mg/L]
COC(=O)c1c(C)nc(C)c2c1C(=O)C=C(Nc1ccc(Br)cc1)C2=O | 6.3 (≈ 15.2 µM) | 12.5 (≈ 30.1 µM) | 12.5 (≈ 30.1 µM) | 12.5 (≈ 30.1 µM) | 12.5 (≈ 30.1 µM) | 12.5 (≈ 30.1 µM)
COC(=O)c1c(C)nc(C)c2c1C(=O)C(Cl)=C(Nc1ccc(Cl)cc1)C2=O | 3.2 (≈ 7.9 µM) | 1.6 (≈ 3.95 µM) | 12.5 (≈ 30.8 µM) | 1.6 (≈ 3.95 µM) | 12.5 (≈ 30.8 µM) | 6.3 (≈ 15.5 µM)
COC(=O)c1c(C)nc(C)c2c1C(=O)C(Br)=C(Nc1ccc(OC)cc1)C2=O | 1.6 (≈ 3.59 µM) | 0.8 (≈ 1.8 µM) | 1.6 (≈ 3.59 µM) | 12.5 (≈ 28.1 µM) | 1.6 (≈ 3.59 µM) | 12.5 (≈ 28.1 µM)
OC(Cn1cncn1)(Cn1cncn1)c1ccc(F)cc1F [FLUCONAZOLE] | 25 (≈ 81.6 µM) | 50 (≈ 163 µM) | 6.3 (≈ 20.6 µM) | 25 (≈ 81.6 µM) | 25 (≈ 81.6 µM) | 6.3 (≈ 20.6 µM)
COC(=O)c1c(C)nc(C)c2c1C(=O)C=CC2=O | > 100 | 25 (≈ 102 µM) | 50 (≈ 204 µM) | 50 (≈ 204 µM) | 50 (≈ 204 µM) | 12.5 (≈ 51 µM)
COC(=O)c1c(C)nc(C)c2c1C(=O)C(Br)=C(Nc1ccc(F)cc1)C2=O | 6.3 (≈ 14.5 µM) | 6.3 (≈ 14.5 µM) | 6.3 (≈ 14.5 µM) | 12.5 (≈ 28.9 µM) | 12.5 (≈ 28.9 µM) | 6.3 (≈ 14.5 µM)
COC(=O)c1c(C)nc(C)c2c1C(=O)C=C(Sc1ccc(C)cc1)C2=O | 6.3 (≈ 17.1 µM) | 6.3 (≈ 17.1 µM) | 1.6 (≈ 4.35 µM) | 3.2 (≈ 8.71 µM) | 12.5 (≈ 34 µM) | 6.3 (≈ 17.1 µM)
COC(=O)c1c(C)nc(C)c2c1C(=O)C=C(Sc1ccc(C)c(C)c1)C2=O | 6.3 (≈ 16.5 µM) | 25 (≈ 65.5 µM) | 6.3 (≈ 16.5 µM) | 6.3 (≈ 16.5 µM) | 12.5 (≈ 32.8 µM) | 12.5 (≈ 32.8 µM)
COC(=O)c1c(C)nc(C)c2c1C(=O)C(Br)=C(Nc1ccc(Cl)cc1)C2=O | 12.5 (≈ 27.8 µM) | 25 (≈ 55.6 µM) | 12.5 (≈ 27.8 µM) | 12.5 (≈ 27.8 µM) | 25 (≈ 55.6 µM) | 6.3 (≈ 14 µM)
CC(=O)c1cc(O)ccc1O | > 100 | 50 (≈ 329 µM) | 50 (≈ 329 µM) | 100 (≈ 657 µM) | 100 (≈ 657 µM) | 50 (≈ 329 µM)
COC(=O)c1c(C)nc(C)c2c1C(=O)C(Br)=C(Nc1ccc(C)cc1)C2=O | 6.3 (≈ 14.7 µM) | 6.3 (≈ 14.7 µM) | 6.3 (≈ 14.7 µM) | 25 (≈ 58.2 µM) | 6.3 (≈ 14.7 µM) | 1.6 (≈ 3.73 µM)
COC(=O)c1c(C)nc(C)c2c1C(=O)C(Cl)=C(Nc1ccc(C)cc1)C2=O | 1.6 (≈ 4.16 µM) | 1.6 (≈ 4.16 µM) | 6.3 (≈ 16.4 µM) | 25 (≈ 65 µM) | 3.2 (≈ 8.32 µM) | 0.8 (≈ 2.08 µM)
COC(=O)c1c(C)nc(C)c2c1C(=O)C(Cl)=C(Nc1ccc(C#N)cc1)C2=O | 6.3 (≈ 15.9 µM) | 1.6 (≈ 4.04 µM) | 1.6 (≈ 4.04 µM) | 6.3 (≈ 15.9 µM) | 12.5 (≈ 31.6 µM) | 12.5 (≈ 31.6 µM)
Nc1nc(=O)[nH]cc1F [FLUCYTOSINE] | 6.3 (≈ 48.8 µM) | 3.2 (≈ 24.8 µM) | 12.5 (≈ 96.8 µM) | 6.3 (≈ 48.8 µM) | 6.3 (≈ 48.8 µM) | 3.2 (≈ 24.8 µM)
COC(=O)c1c(C)nc(C)c2c1C(=O)C(Cl)=C(Nc1ccc(OC)cc1)C2=O | 3.2 (≈ 7.98 µM) | 1.6 (≈ 3.99 µM) | 3.2 (≈ 7.98 µM) | 6.3 (≈ 15.7 µM) | 12.5 (≈ 31.2 µM) | 12.5 (≈ 31.2 µM)
COC(=O)c1c(C)nc(C)c2c1C(=O)C(Br)=C(Nc1ccc(Br)cc1)C2=O | 1.6 (≈ 3.24 µM) | 1.6 (≈ 3.24 µM) | 12.5 (≈ 25.3 µM) | 3.2 (≈ 6.48 µM) | 12.5 (≈ 25.3 µM) | 1.6 (≈ 3.24 µM)
COC(=O)c1c(C)nc(C)c2c1C(=O)C(Br)=C(Nc1ccc(F)c(F)c1)C2=O | 6.3 (≈ 14 µM) | 6.3 (≈ 14 µM) | 12.5 (≈ 27.7 µM) | 12.5 (≈ 27.7 µM) | 25 (≈ 55.4 µM) | 1.6 (≈ 3.55 µM)
COC(=O)c1c(C)nc(C)c2c1C(=O)C(Cl)=C(Nc1ccc(I)cc1)C2=O | 1.6 (≈ 3.22 µM) | 6.3 (≈ 12.7 µM) | 3.2 (≈ 6.44 µM) | 25 (≈ 50.3 µM) | 12.5 (≈ 25.2 µM) | 6.3 (≈ 12.7 µM)
COC(=O)c1c(C)nc(C)c2c1C(=O)C=C(Nc1ccc(I)cc1)C2=O | 12.5 (≈ 27 µM) | 12.5 (≈ 27 µM) | 6.3 (≈ 13.6 µM) | 12.5 (≈ 27 µM) | 12.5 (≈ 27 µM) | 12.5 (≈ 27 µM)
COC(=O)c1c(C)nc(C)c2c1C(=O)C(Cl)=C(Nc1ccc(Br)cc1)C2=O | 1.6 (≈ 3.56 µM) | 1.6 (≈ 3.56 µM) | 3.2 (≈ 7.12 µM) | 6.3 (≈ 14 µM) | 6.3 (≈ 14 µM) | 12.5 (≈ 27.8 µM)
COC(=O)c1c(C)nc(C)c2c1C(=O)C=C(Nc1ccc(C)cc1)C2=O | 25 (≈ 71.4 µM) | 25 (≈ 71.4 µM) | 12.5 (≈ 35.7 µM) | 25 (≈ 71.4 µM) | 25 (≈ 71.4 µM) | 25 (≈ 71.4 µM)
COC(=O)c1c(C)nc(C)c2c1C(=O)C=C(Sc1ccc(O)cc1)C2=O | 6.3 (≈ 17.1 µM) | 25 (≈ 67.7 µM) | 3.2 (≈ 8.66 µM) | 6.3 (≈ 17.1 µM) | 6.3 (≈ 17.1 µM) | 25 (≈ 67.7 µM)
COC(=O)c1c(C)nc(C)c2c1C(=O)C(Cl)=C(Nc1ccc(F)c(F)c1)C2=O | 1.6 (≈ 3.93 µM) | 1.6 (≈ 3.93 µM) | 12.5 (≈ 30.7 µM) | 6.3 (≈ 15.5 µM) | 6.3 (≈ 15.5 µM) | 25 (≈ 61.5 µM)
COC(=O)c1c(C)nc(C)c2c1C(=O)C(Cl)=C(Nc1ccc(F)cc1)C2=O | 1.6 (≈ 4.12 µM) | 1.6 (≈ 4.12 µM) | 6.3 (≈ 16.2 µM) | 6.3 (≈ 16.2 µM) | 6.3 (≈ 16.2 µM) | 1.6 (≈ 4.12 µM)
